Here are results for two compounds from ChEMBL document CHEMBL4190346, “Structure-based design, synthesis, and biological evaluation of withaferin A-analogues as potent apoptotic inducers” (Eur J Med Chem, 2017).

The source made the active and inactive calls. No cut-off for these calls is given here. Bounds are passed on as bounds.

Data set [1] deals with HeLa. The experiment in a line: Cytotoxicity against human HeLa cells assessed as reduction in cell viability using compound addition to cell culture cells in lag phase of growth and incubated for 48 hrs by MTT assay. In kind it is functional, cell-based. The note with it: Homo sapiens, HeLa, 48 h; read-out: IC50. A general note: Formazan colour is commonly taken as a measure of viable cells.

In data set [2] the test system is HeLa. The experiment in a line: Cytotoxicity against human HeLa cells assessed as reduction in cell viability using compound addition to cell culture cells in log phase of growth and incubated for 48 hrs by MTT assay. The note with it: Homo sapiens, HeLa, 48 h; read-out: IC50. Format: functional, cell-based.
For data set [3], the system named is A549. Nature of the data set: Cytotoxicity against human A549 cells assessed as reduction in cell viability using compound addition to cell culture cells in lag phase of growth and incubated for 48 hrs by MTT assay. Particulars: Homo sapiens, A549, 48 h; read-out: IC50. Format: functional, cell-based.
Data set [4] relates to A549. The experiment in a line: Cytotoxicity against human A549 cells assessed as reduction in cell viability using compound addition to cell culture cells in log phase of growth and incubated for 48 hrs by MTT assay. Particulars: Homo sapiens, A549, 48 h; read-out: IC50. Format: functional, cell-based.
Data set [5] concerns MCF7. The experiment in a line: Cytotoxicity against human MCF7 cells assessed as reduction in cell viability using compound addition to cell culture cells in lag phase of growth and incubated for 48 hrs by MTT assay. The note with it: Homo sapiens, MCF7, 48 h; read-out: IC50. In kind it is functional, cell-based.
In data set [6] the test system is MCF7. The experiment in a line: Cytotoxicity against human MCF7 cells assessed as reduction in cell viability using compound addition to cell culture cells in log phase of growth and incubated for 48 hrs by MTT assay. Particulars: Homo sapiens, MCF7, 48 h; read-out: IC50. Format: functional, cell-based.
For data set [7], the system named is Vero. The experiment in a line: Cytotoxicity against African green monkey Vero cells assessed as reduction in cell viability using compound addition to cell culture cells in lag phase of growth and incubated for 48 hrs by MTT assay. In kind it is cell-based, Chlorocebus sabaeus. The note with it: Chlorocebus sabaeus, Vero, 48 h; read-out: IC50.
In data set [8] the test system is Vero. The experiment in a line: Cytotoxicity against African green monkey Vero cells assessed as reduction in cell viability using compound addition to cell culture cells in log phase of growth and incubated for 48 hrs by MTT assay. Format: cell-based, Chlorocebus sabaeus. Particulars: Chlorocebus sabaeus, Vero, 48 h; read-out: IC50.
Data set [9] in a line: Selectivity index, ratio of IC50 for African green monkey Vero cells to IC50 for human HeLa cells. In kind it is toxicity. The note with it: Vero cells and HeLa cells, read-out: Ratio IC50.
Data set [10] has as its system HeLa. Nature of the data set: Induction of apoptosis in human HeLa cells assessed increase in DNA fragmentation at 16 uM incubated for 12 hrs by ethidium bromide staining based agarose gel electrophoresis. Format: functional, cell-based. An outline of the steps:
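HeLa cells were incubated with the compounds at varying concentrations for 12 or 24 h. Controls were DMSO (solvent) and staurosporine 2 µM (positive). Adherent and floating cells were pooled, centrifuged at 500 g and washed twice in cold PBS. Genomic DNA was extracted with a kit, run on 1.8% agarose, stained with ethidium bromide and viewed under UV.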

Data set [11] concerns HeLa. Nature of the data set: Induction of apoptosis in human HeLa cells assessed increase in apoptotic nuclei formation at 8 uM incubated for 12 hrs by Hoechst 33342 staining based fluorescence microscopy. Format: functional.
Data set [12] relates to HeLa. The experiment in a line: Induction of cell cycle arrest in human HeLa cells assessed increase in subG1 phase accumulation at 24 uM incubated for 12 hrs by 33342 propidium iodide based flow cytometry relative to untreated control. In kind it is functional. On the technique in general: A flow cytometer gives signals particle by particle.
Data set [13] has as its system HeLa. The experiment in a line: Induction of cell cycle arrest in human HeLa cells assessed increase in subG1 phase accumulation at 24 uM incubated for 12 hrs by 33342 propidium iodide based flow cytometry relative to Withaferin A. In kind it is functional. An outline of the steps: (§1)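 HeLa cells (1–2 × 10^6 per well) were exposed for 12 h at 24 µM, or at 16 µM over a time course. Adherent and floating cells were pooled, washed in ice-cold PBS, and fixed/permeabilized overnight in ice-cold 70% ethanol. DNA was stained with propidium iodide and G1, G2/M and sub-G1 (hypoploid) fractions were read by flow cytometry. Results are from ≥3 independent experiments in triplicate.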

Data set [14] concerns HeLa. Nature of the data set: Induction of cell cycle arrest in human HeLa cells assessed increase in hypoploid phase accumulation at 24 uM incubated for 12 hrs by […] propidium iodide based flow cytometry relative to untreated control. Format: functional.
Data set [15] deals with HeLa. Nature of the data set: Induction of cell cycle arrest in human HeLa cells assessed increase in subG1 phase accumulation at 16 uM by 33342 propidium iodide based flow cytometry relative to untreated control. Format: functional. The note with it: TDE = time-dependent effect. An outline of the steps:
as §1

Data set [16] deals with HeLa. Nature of the data set: Induction of cell cycle arrest in human HeLa cells assessed reduction in G2/M phase accumulation at 16 uM by 33342 propidium iodide based flow cytometry relative to untreated control. In kind it is functional. Particulars: TDE = time-dependent effect. An outline of the steps: as §1
Data set [17] deals with HeLa. The experiment in a line: Induction of cell cycle arrest in human HeLa cells assessed accumulation at G2/M phase at 16 uM incubated for 24 hrs by 33342 propidium iodide based flow cytometry relative to untreated control. In kind it is functional. The note with it: in the assay text read “accumulation at sub-G1 phase” for “accumulation at G2/M phase”. A digest of the protocol: as §1

In data set [18] the test system is HeLa. The experiment in a line: Induction of early apoptosis in human HeLa cells at 4 uM incubated for 1 hr by annexin V and propidium iodide staining based flow cytometry. Format: functional, cell-based.
Data set [19] deals with HeLa. The experiment in a line: Induction of late apoptosis in human HeLa cells at 8 uM incubated for 1 hr by annexin V and propidium iodide staining based flow cytometry. Format: functional, cell-based.
Data set [20] deals with HeLa. Nature of the data set: Induction of apoptosis in human HeLa cells assessed as increase in caspase-3 activity by measuring pNA release level at 24 uM incubated for 8 hrs using c-DEVD-pNA substrate by colorimetric assay. In kind it is functional. A digest of the protocol: (§2)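 HeLa cells in DMEM with 10% FBS were exposed for 4 h (fixed 24 or 32 level for 8 h). Staurosporine for 4 h served as the positive control. Cells were lysed at 4 °C for 10 min and centrifuged, and supernatant protein was measured by Bradford. Caspase-3 activity was read colorimetrically as nmol pNA/min/mL, with treated/untreated OD ratios. Values are means ± SD of three independent experiments in triplicate.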

Data set [21] relates to HeLa. The experiment in a line: Induction of apoptosis in human HeLa cells assessed as increase in caspase-3 activity by measuring pNA release level at 8 uM incubated for 4 hrs using c-DEVD-pNA substrate by colorimetric assay. In kind it is functional. A digest of the protocol: as §2
The test system of data set [22] is HeLa. Nature of the data set: Induction of apoptosis in human HeLa cells assessed as increase in caspase-3 activity by measuring pNA release level at 12 uM incubated for 4 hrs using c-DEVD-pNA substrate by colorimetric assay. In kind it is functional. An outline of the steps: as §2
In data set [23] the test system is HeLa. Nature of the data set: Induction of apoptosis in human HeLa cells assessed as increase in caspase-3 activity by measuring pNA release level at 16 uM incubated for 4 hrs using c-DEVD-pNA substrate by colorimetric assay. In kind it is functional. A digest of the protocol: as §2
The subject of data set [24] is HeLa. The experiment in a line: Induction of apoptosis in human HeLa cells assessed as increase in caspase-3 activity by measuring pNA release level at 24 uM incubated for 4 hrs using c-DEVD-pNA substrate by colorimetric assay. Format: functional. An outline of the steps:
as §2

The subject of data set [25] is HeLa. Nature of the data set: Induction of apoptosis in human HeLa cells assessed as increase in caspase-3 activity by measuring pNA release level at 32 uM incubated for 4 hrs using c-DEVD-pNA substrate by colorimetric assay. Format: functional. A digest of the protocol:
as §2

Data set [26] deals with MCF7. The experiment in a line: Ratio of IC50 for cytotoxicity against human MCF7 cells using compound addition to cell culture cells in lag phase of growth and incubated for 48 hrs by MTT assay to IC50 for cytotoxicity against human MCF7 cells using compound addition to cell culture cells in log phase of growth and incubated for 48 hrs by MTT assay. Format: functional.

For data set [27], the system named is HeLa. The experiment in a line: Induction of apoptosis in human HeLa cells assessed as reduction in cellular adhesion at 32 uM incubated for 4 hrs by light microscopy.
Data set [28] relates to HeLa. Nature of the data set: Induction of apoptosis in human HeLa cells assessed as reduction in cellular integrity at 32 uM incubated for 4 hrs by light microscopy.

Broadly, the IC50 is the point on the concentration scale where inhibition reaches its midpoint. Consider `CC1=C(COC(=O)c2ccccc2)C(=O)O[C@@H]([C@@H](C)[C@H]2CC[C@H]3[C@@H]4C[C@H]5O[C@]56[C@@H](O)C=CC(=O)[C@]6(C)[C@H]4CC[C@]23C)C1`, for which the IC50 in the data set on HeLa [1] came to 0.8 µM; in the data set with HeLa [2], 1.6 µM; with A549 [3] it was 1 µM; in the data set with A549 [4], 1.5 µM; in the data set on MCF7 [5], 0.3 µM; with MCF7 [6], 0.7 µM. In addition, the IC50 stood at 0.2 µM in the data set with Vero [7] and 0.5 µM in the data set on Vero [8]. In addition, the selectivity ratio in data set [9] stood at 2.5. In addition, the outcome with HeLa [10], in the data set on HeLa [18] and with HeLa [19] was Active. For the same compound, the Activity was 28% with HeLa [11]; 22.1% with HeLa [14]; “Tde” in the data set with HeLa [15]; “Tde” in the data set on HeLa [16]; 37.8% with HeLa [17]; 1.7 to 2 nmol/min/mL with HeLa [20]. Moreover, the Activity in the data set on HeLa [21] was 0.32 nmol/min/mL; in the data set with HeLa [22] it was 0.52 nmol/min/mL; with HeLa [23] it was 0.67 nmol/min/mL; in the data set on HeLa [24] it was 1.16 nmol/min/mL; with HeLa [25], 0.85 nmol/min/mL. In addition, the “fold change (FC)” value is on record as 4 - 6 with HeLa [12] and 2 in the data set on HeLa [13].
Turning to `CC1=C(COC(=O)c2ccccc2)C(=O)O[C@@H]([C@@H](C)[C@H]2CC[C@H]3[C@@H]4C[C@H]5O[C@]56C(=O)C=CC(=O)[C@]6(C)[C@H]4CC[C@]23C)C1`, the IC50 in the data set on HeLa [1] came to 2.6 µM; in the data set with HeLa [2], 1.9 µM; in the data set on A549 [3], 3.2 µM; with A549 [4], 2.3 µM; in the data set with MCF7 [5], 5.4 µM; in the data set on MCF7 [6] it was 1.1 µM. Further, the IC50 in the data set on Vero [7] worked out at 3.1 µM; with Vero [8] it was 0.7 µM. In the data set on MCF7 [26], the “Ratio IC50” value is recorded as over 3. The Activity in the data set with HeLa [21] is 0.65 nmol/min/mL; in the data set with HeLa [22], 0.4 nmol/min/mL; with HeLa [23] it was 0.67 nmol/min/mL; in the data set on HeLa [24], 1.05 nmol/min/mL; with HeLa [25] it was 0.61 nmol/min/mL. Further, the outcome with HeLa [27] and with HeLa [28] was Active.
